# Screens as filed in PubChem BioAssay.
# Compounds with a hit are over-represented: about 5% of the library has one in this group of screens.
# CSC inhib: cancer stem cell inhibition | cancer stem cell-like cells viability, luminescence | inhibition, % at 7.5 µM | 1.1% of 300,000 active | AID 2717; in the data active = inhibition above about 75%; inconclusive = no clear call, values can overlap the other calls; tested in HMLE shEcad cells
# Beta apoptosis: beta cell apoptosis inhibition | INS-1E cytokine-induced death, ATP luminescence, 48 h; percent of positive-control rescue, neutral wells zero | protection from apoptosis, % (concentration not given with the values) | 0.8% of 300,000 active | AID 435005;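 active = Every replicate reaches about 75%, or at least half do and their mean reaches it too, limit read from the data; inconclusive = At least half of replicates reach the limit but their mean does not; inactive = Under half of replicates reach the limit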;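 note: 0% = cytokine-treated negative control wells and 100% = positive control rescue; higher means more ATP so stronger rescue from cytokine killing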
# UPR XBP1 act: adaptive UPR (XBP1) activation; CHO-XBP1 luciferase reporter, IRE1-XBP1 UPR activation, luminescence; percent of tunicamycin response, DMSO as zero; activation, % at 20 µM; 0.33% of 330,000 active;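 active = versus positive control, 20 µM dose yields 30% or more activation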;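 note: 100% = tunicamycin at 10 µg/mL and 0% = DMSO only wells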
#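 Signal: luciferase luminescence; Assay system: CHO-XBP1 luciferase reporter cells; Amount: one thousand reporter cells per well; Dosing: 20 µM single concentration, DMSO 1%; Benchmarks: high control tunicamycin 10 µg/mL final, low control DMSO vehicle only; Schedule: 6 h compound exposure at 37 °C, 5% CO2; Evaluation: percent activation relative to tunicamycin reference.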
# CHOP UPR activ: activators of apoptotic arm of unfolded protein response (CHOP); CHO-CHOP luciferase reporter, UPR activation, luminescence; percent of tunicamycin response over DMSO baseline; activation, % at 10 µM; 0.34% of 330,000 active; AID 449763;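 active = at 10 µM dose, activation of 40% or more, normalized to positive control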;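 note: 100% = tunicamycin at 10 µg/mL and 0% = DMSO alone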
#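 measured by = luciferase luminescence | assay system = CHO-CHOP cells, stable luciferase reporter of PERK-eIF2a-CHOP signalling | amount = 500 reporter cells seeded per well | timing = 6 h compound exposure at 37 °C after overnight seeding | controls = positive tunicamycin 10 µg/mL, negative DMSO alone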
# Mdm2-MdmX inh: disrupts the human Mdm2-MdmX interaction | SaOS-2 split-luciferase Mdm2/MdmX complementation, luminescence | AID 485346 | 3% of 330,000 active | inhibition, % at 8 µM;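 active = inhibition of at least 50% at 8 µM in the primary screen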
# Target sequence (O15151 whole entry, looked up): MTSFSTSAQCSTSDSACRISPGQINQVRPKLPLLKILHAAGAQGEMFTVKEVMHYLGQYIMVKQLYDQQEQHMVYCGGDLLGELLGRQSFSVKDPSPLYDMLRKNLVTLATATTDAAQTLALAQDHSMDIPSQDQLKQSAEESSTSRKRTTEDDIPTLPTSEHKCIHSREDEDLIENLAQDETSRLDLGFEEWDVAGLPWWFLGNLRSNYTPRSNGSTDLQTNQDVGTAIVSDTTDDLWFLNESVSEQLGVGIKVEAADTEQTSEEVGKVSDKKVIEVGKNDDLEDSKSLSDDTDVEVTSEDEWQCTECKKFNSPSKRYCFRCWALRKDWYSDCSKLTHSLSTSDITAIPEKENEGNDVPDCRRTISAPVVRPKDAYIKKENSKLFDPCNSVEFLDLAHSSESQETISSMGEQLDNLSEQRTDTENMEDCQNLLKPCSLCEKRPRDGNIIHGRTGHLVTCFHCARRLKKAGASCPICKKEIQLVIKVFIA
# Target sequence (Q00987 whole entry, looked up): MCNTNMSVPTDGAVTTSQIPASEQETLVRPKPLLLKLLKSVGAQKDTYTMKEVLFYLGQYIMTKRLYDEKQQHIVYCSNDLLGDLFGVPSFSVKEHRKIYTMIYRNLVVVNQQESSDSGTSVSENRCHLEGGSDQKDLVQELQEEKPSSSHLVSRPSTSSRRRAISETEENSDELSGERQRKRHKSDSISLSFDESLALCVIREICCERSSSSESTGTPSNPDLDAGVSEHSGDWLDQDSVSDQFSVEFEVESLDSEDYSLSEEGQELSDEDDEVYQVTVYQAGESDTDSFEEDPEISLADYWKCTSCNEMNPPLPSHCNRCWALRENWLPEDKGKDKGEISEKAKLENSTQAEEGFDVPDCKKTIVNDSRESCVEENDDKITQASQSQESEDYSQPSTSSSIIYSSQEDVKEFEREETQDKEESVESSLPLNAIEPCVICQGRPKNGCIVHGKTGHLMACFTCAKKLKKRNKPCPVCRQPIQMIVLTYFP
# T cruzi inh: T. cruzi replication inhibition; T. cruzi beta-gal in NIH3T3, luminescence, 90 h; inhibition, % (test concentration not listed); 1.4% of 300,000 active;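 active = mean inhibition across valid replicates above about 55%, limit read from the data; inconclusive = mean below that limit but half or more replicates reach it; inactive = mean below it, under half of replicates reach it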;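 note: signal also drops with host cell toxicity which is not excluded here; 0% = plate median of DMSO wells and 100% = zero luminescence signal; higher percent means less beta-gal luminescence so fewer parasites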
#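 System: Mouse NIH/3T3 fibroblasts infected with β-gal-expressing T. cruzi Tulahuen C4 | Quantity: NIH/3T3 cells, 5,000 per well | Reagent: 5000 reporter trypomastigotes per well | Dosing: Compound pinned at 50 nL/well, DMSO | Schedule: 3 h host attachment, then at least 90 h co-culture | Detection: GalScreen luminescence, 60 min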
# An asterisk follows results filed as active; ? = inconclusive; . = no result given.
SMILES,CSC inhib,Beta apoptosis,UPR XBP1 act,CHOP UPR activ,Mdm2-MdmX inh,T cruzi inh
OC(COCC(F)(F)C(F)(F)C(F)(F)C(F)F)Cn1c2ccccc2c2ccccc21 (centres undefined),103*,3,2,4,21,59*
O=C(NCCN1CCN(Cc2ccccc2Cl)CC1)Nc1ccccc1,1,-2,1,-2,3,40
CCOc1ccc(NC(=O)CSc2nc3ccccc3nc2N2CC(C)OC(C)C2)cc1 (centres undefined),6,6,-2,-1,12,26
Clc1ccc(-c2c[n+](Cc3cccc(Cl)c3)c3n2CCC3)cc1,17,22,-1,-1,10,60*
CC(C)C1Cc2[nH]c(=O)c(C(=O)O)cc2CO1 (centres undefined),7,-2,-2,-1,19,-9
CC1CC(C)CN(C(=O)c2cc3ccccc3o2)C1 (centres undefined),4,8,3,1,1,5
COc1ccccc1-c1c(C)c(C)nc(N)c1C#N,.,-5,-1,0,21,-13
CSc1ccc(CN2CCCC(CNC(=O)c3ccc(F)cc3)C2)cc1 (centres undefined),-4,0,3,-1,13,63*
O=S(=O)(c1ccc(F)cc1)N1CCN(CC2CC3C=CC2C3)CC1 (centres undefined),-9,.,4,-2,24,7
CC1(O)CC(c2ccc(Cl)cc2)=NN1C(=O)c1ccc([N+](=O)[O-])cc1 (centres undefined),86*,48,-1,-1,32,6
O=c1c2ccc([N+](=O)[O-])cc2ncn1CCOc1ccc(Cl)cc1,6,-6,2,-2,-19,63*
CCCC(=O)N(CCN(C(=O)CCC)c1ccccc1)c1ccccc1,-18,79*,0,2,31,10
CS(=O)(=O)NCCNC(=O)c1cc(OCC(F)(F)F)ccc1OCC(F)(F)F,-13,-4,-4,-2,3,14
Cc1ccc(Cl)cc1N1CCN(Cc2cc3c(cc2O)CCC3)CC1,37,2,-3,-2,-15,58*
COc1ccc2c(c1)c(C(=O)O)c(C)n2-c1ccccc1,-8,-4,-1,1,7,13
O=C(/C=C/c1ccc(N2CCCCC2)c([N+](=O)[O-])c1)c1ccc(O)cc1,110*,7,-2,10,43,17
CCN1CCN(Cc2ccc(NC(=O)c3cc(NC(=O)c4nccnc4N)cc(OC)c3)cc2C(F)(F)F)CC1,-16,-12,3,0,37,22
O=C1NN(c2ccccc2)C(=O)/C1=C/c1cccs1,6,3,31*,28,19,-12
CCn1c(C(=O)N2CCc3ccccc3C2)cc2oc3ccccc3c21,21,-10,2,-2,-17,4
CC(Sc1nnc(C2CC2)n1C1CC1)C(=O)NC1(C#N)CCCCC1 (centres undefined),.,-1,-4,1,19,.
CCOc1ccc(NS(=O)(=O)c2ccc(C(=O)NNC(=O)c3ccccc3O)cc2)cc1,41,-1,-1,1,39,4
CC(C)(C)NC(=O)C(c1ccncc1)N(Cc1ccc(F)cc1)C(=O)c1ccc(-c2ccccc2)[nH]1 (centres undefined),8,9,-3,1,26,59*
CCCC[n+]1ccn(C2=C([O-])c3ccccc3C(=O)/C2=N\S(=O)(=O)c2ccc(Cl)cc2)c1,27,114*,-3,6,34,10
O=c1c2cc(N3CCOCC3)ccc2[nH]c(=S)n1Cc1ccc(Cl)cc1,49,5,0,4,-70,-2
CCn1c(NC(=S)Nc2ccccc2)nc2ccccc21,13,.,8,4,-11,65*
SMILES,CSC inhib,Beta apoptosis,UPR XBP1 act,CHOP UPR activ,Mdm2-MdmX inh,T cruzi inh
Cc1oc(-c2cccc(Cl)c2)nc1CN1CCC(C(=O)NCc2ccco2)CC1,-8,-2,3,0,3,-8
Cc1ccc2c(c1)N(CC(=O)NCC(C)c1ccccc1)C(=O)c1cccnc1O2 (centres undefined),-8,-7,-1,-2,0,-1
Cc1nnc(C)n1/N=C/c1c(O)ccc2ccccc12,-12,-3,-4,-2,-7,-13
COC(=O)CCN(C(=O)c1cc([N+](=O)[O-])cc([N+](=O)[O-])c1)c1ccccn1,-13,-2,-1,0,-17,65*
CCN(CC)C(=O)C1=C(C)NC(=O)NC1c1c(F)cccc1Cl (centres undefined),-4,-3,-1,-2,-27,-13
CC(C)(C)NS(=O)(=O)c1ccc(CCC(=O)NCc2ccccn2)cc1,1,-5,-4,-2,-29,0
CN(CC(=O)Nc1cccc(F)c1)C(=O)c1ccccc1CCc1ccccc1,22,0,-4,-1,8,10
Cc1cc(N/N=C/c2ccc(O)cc2O)nc(-n2nc(C)cc2C)n1,29,99*,.,.,.,60*
CCCCc1oc2ccccc2c1C(=O)c1cc(I)c(OCCN(CC)CC)c(I)c1,89*,4,-6,3,42,38
COc1ccc(C(=O)C2CCCN(Cc3sc(N4CCCC4)nc3Cl)C2)c(OC)c1 (centres undefined),0,10,3,-2,16,63*
Cc1ccccc1NC(=S)N(Cc1ccccc1)Cc1cccnc1,8,-2,-3,-2,-16,21
CCOc1cc(/C=C2\C(=O)N(c3nc(-c4ccc(Br)cc4)cs3)N=C2c2ccccc2)ccc1O,99*,.,99*,642*,11,11
COCCn1c(=NC(=O)c2cc(-c3cccs3)nc3ccccc23)sc2cc(S(N)(=O)=O)ccc21,71,12,0,7,41,67*
N=c1c2c(-c3ccccc3)c(-c3ccccc3)oc2ncn1CCCN1CCOCC1,7,.,2,1,36,15
C=CCn1c(SCC(=O)NCc2ccco2)nc2sc3c(c2c1=O)CCCC3,-11,4,-4,-1,2,32
Cc1c(C(=O)Nc2cc(S(=O)(=O)N3CCOCC3)ccc2N2CCOCC2)oc2ccccc12,8,13,0,0,30,75*
CCOc1ccc(C(C)=O)cc1CN1C(=O)c2ccccc2S1(=O)=O,-3,2,-3,1,-3,11
COc1cc2c(-c3ccc(O)cc3)nc3c(c(C)nn3-c3ccccc3)c2cc1OC,88*,53,.,.,.,.
Cc1cccc2c1NC(=O)/C2=C\C(=O)c1cccs1,83*,6,8,29,33,5
COc1cc(CN2CCN(c3cccc(Cl)c3)CC2)cc(OC)c1OC,93*,2,1,2,43,-17
O=C(c1cc([N+](=O)[O-])ccc1Cl)N1CCN(Cc2ccc3c(c2)OCO3)CC1,-5,2,-5,-1,25,-3
CN=c1scc(-c2ccccc2F)n1/N=C(\C)c1cccnc1,11,8,3,3,-136,55*
